Data: ChEMBL document CHEMBL4513216, “Probing the Open Global Health Chemical Diversity Library for Multistage-Active Starting Points for Next-Generation Antimalarials” (ACS Infect Dis, 2020)

assay: Toxicity liver stage against HepG2, at 10uM; assay type: cell-based; design: test concentration 10 uM, cell line HepG2-A16-CD81EGFP; conditions: human, HepG2-A16-CD81EGFP cells; read-out: INHIBITION
In short: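 Uninfected HepG2-A16-CD81EGFP cells, 3 × 10^3 per well, 1536-well, plated on prespotted compound at 10 μM final, parasite-free screening media added to match infected plates; puromycin 10 μM positive, DMSO 0.5% negative; run in parallel with 48 h PbLuc assay at 37 °C, 5% CO2; viability by CellTiter-Glo luminescence, normalized to controls.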

SMILES	cytotoxicity at 10 µM
c1ccc(O[C@H]2COCCN(Cc3cccc4c3OCO4)C2)cc1	3.53%
Cc1n[nH]c2c1C(c1ccc(F)cc1)SCC(=O)N2 (stereo unspecified)	2.06%
O=C(NC[C@H]1CCCC[C@H]1O)c1cccc2[nH]c(-c3ccco3)nc12	-2.51%
O=C(Cn1ccc2ccccc21)NC[C@@H]1CCCN2CCCC[C@H]12	-4.16%
Cn1cc(CN2CCc3c(c(COCC#N)nn3C)C2)cn1	-2.45%
CN(C)C(=O)c1cc2c(nc1NCC1CC1)CCNCC2	8.39%
CN(C)Cc1nn(C)c2c1CN(C(=O)c1cccc(C#N)c1)C2	7.38%
O=C(c1ccoc1)N1CCOCC2(CCN(Cc3cccs3)C2)C1 (stereo unspecified)	-2.98%
CCOCC1CN(C(=O)c2ccoc2C)Cc2cnn(C)c21 (stereo unspecified)	-2.48%
CC(C)Oc1ncnc2c1CCN(c1cc(C(F)(F)F)ncn1)CC2	19%
CCOc1ncnc2c1CCN(c1cc(C(F)(F)F)ncn1)CC2	12.8%
CC(C)CCNC(=O)c1c(-n2cnnn2)sc2c1CCCC2	8.79%
CNC(=O)[C@H]1C[C@@H]2CN(S(=O)(=O)c3ccccc3)C[C@@H]2N1C(C)=O	-10.4%
CCn1nc(C)c(C(=O)Nc2ccc3c(c2)C(C)(C)C(=O)N3C)c1C	6.42%
CCOc1ccccc1Nc1nc2c(C)nn(C)c2c(=O)n1C	-7.53%
Cc1nc(NCc2nccn2C)cc(C2COCCN2)n1 (stereo unspecified)	5.32%
O=C(NCCc1cc2nc(-c3ccncc3)ccn2n1)C1CC1	5.82%
N[C@@H]1CCC[C@@H](Oc2ccc(F)cc2Oc2cccc(F)c2)[C@@H]1O	-22.2%
O=C(NCC1CC1)Nc1cnc2ccc(F)cc2c1O	-8.58%
CN1CCC(Cc2cccc(-c3cc(F)ccc3C(=O)O)n2)CC1	-3.22%
CC(C)N1CCC(Cc2cc(-c3cccc(C(=O)O)c3)ncn2)CC1	-8.99%
CC(C)C(=O)N1CCC(Cc2nccnc2Nc2ccccn2)CC1	-7.08%
Cc1c[nH]nc1C1CCCN(C(=O)c2c(C)noc2C)C1 (stereo unspecified)	-3.53%

SMILES	cytotoxicity at 10 µM
Cn1ccc(C(=O)N2CCC(Cc3cccc4ncccc34)C2)n1 (stereo unspecified)	-4.83%
CCn1ncc(CN2CCc3c(nc(-c4cccnc4)[nH]c3=O)C2)c1C	1.34%
Cc1cc(Br)cnc1N(C)CC1CCOC1 (stereo unspecified)	4.99%
Cc1csc(N2CCCN(C(=O)c3nccnc3N)CC2)n1	-2.42%
CC(C)N(CC(C)(C)O)C(=O)NC1CC1	5.73%
CCCc1noc(C[S+]([O-])CC(=O)NCc2ccccc2)n1 (stereo unspecified)	-4.3%
COC(=O)CC(NC(=O)CCCn1cccn1)c1ccc(Cl)cc1 (stereo unspecified)	4.7%
CCCC(=O)NC1CCCN(C(=O)c2ccc(C)nc2)C1 (stereo unspecified)	17.5%
COC(=O)c1sc2cccc(F)c2c1CNC(=O)C1CCOC1 (stereo unspecified)	8.97%
CN1CCC(CCNC(=O)N2CCN(Cc3ccon3)CC2)CC1	-6.49%
N#Cc1ccc(CNC(=O)NC2CCN(c3ncccn3)CC2)cc1	11.3%
Cc1n[nH]c(C2CN(CC(=O)NCCC3=CCCCC3)CCO2)n1 (stereo unspecified)	12.9%
Cc1ccccc1-c1cc(NC(=O)NC2CCC(O)CC2)n(CCO)n1 (stereo unspecified)	1.09%
CCSc1ccc(C(=O)N2CCCC2C(=O)N2CCOCC2)cn1 (stereo unspecified)	-6.98%
COc1ccc(CC(=O)N(C)C2CCN(C)C2=O)cc1F (stereo unspecified)	0.0152%
CC(C)(C)c1cc(NC(=O)CN2CCCC(Cn3cncn3)C2)on1 (stereo unspecified)	3.69%
CN(CCCc1n[nH]c(N)c1C#N)C(=O)NC1CC1	5.85%
CNS(=O)(=O)CCCN1CCCCCC1c1ccc(C)o1 (stereo unspecified)	-7.58%
CN(C)c1cc(CNCc2ccc(N3CCOCC3)cc2)ccn1	23.3%
CC(C)C(O)CCNC(=O)Nc1cc(F)ccc1-n1cccn1 (stereo unspecified)	-3.86%
Cc1[nH]c2ccccc2c1CCNC(=O)N1CCC2(C1)OCCO2	1.12%
Cc1noc(CN2CCN(CC(C)O)CC2)n1 (stereo unspecified)	-10%
CC(CNC(=O)c1cccnc1Oc1cccnc1)N(C)C (stereo unspecified)	-14%

SMILES	cytotoxicity at 10 µM
Cc1ccc(-c2nc(CN3CCOC(Cn4cccn4)C3)cs2)o1 (stereo unspecified)	-8.86%
CN(Cc1cccs1)C(=O)CN1CCCC1Cn1cncn1 (stereo unspecified)	-15.6%
NC(=O)C1CCN(C(=O)Cn2nc(-c3ccccc3)oc2=O)C1 (stereo unspecified)	-13%
CC(C)C1CN(C(=O)c2nccnc2N)CCS1 (stereo unspecified)	-8.54%
Cc1nn(C)c(N2CCOCC2)c1CNC(C)c1cccnc1 (stereo unspecified)	-13.6%
CN(C)CCO[C@H]1CN(C(=O)c2ccc(C#N)cc2)[C@@H]2COC[C@H]12	0.929%
Cc1ncsc1CN1CC[C@H]2C(=O)N(c3ccccc3)CCO[C@H]2C1	1.26%
CNCC(=O)Nc1cccc(-c2cnc(NCCO)nc2)c1	-6.94%
C[C@H]1CCCCN1CCCNc1nccc(-c2c[nH][nH]c2=O)n1	-6.91%
O=C1CN(CC2CC2)Cc2nc(NCCc3ccccn3)sc21	-12.3%
O=C(Nc1ccc(-c2cnc(NCCO)nc2)cc1)[C@@H]1CCCCN1	-5.08%
CSCc1noc(CN2CC3(CCCC3)CC2=O)n1	4.29%
O=c1[nH]c(-c2cccnc2)nc2c1CCN(S(=O)(=O)N1CCCC1)C2	0.384%
Cc1ccc(CSc2nc(N)cc(NCCS(=O)(=O)N(C)C)n2)cc1	0.479%
CC(c1ccc(-c2cnc(N)nc2)cc1)N1CCOCC1 (stereo unspecified)	1.97%
O=C(c1scc2c1OCCO2)N1CCC(Cc2cccc(CO)c2)C1 (stereo unspecified)	6.01%
O=C(CCn1ccc(=O)[nH]c1=O)N1CCC(OCc2cccnc2)CC1	-15.7%
CCn1nc(CC(C)C)cc1C(=O)N1CCCOC(CN2CCCC2)C1 (stereo unspecified)	-7.66%
CCC(=O)c1ccc(OCC(=O)NC(C)c2ncnn2CC)cc1 (stereo unspecified)	1.9%
COc1ccc(Cl)cc1S(=O)(=O)N(C)CC(N)=O	7.82%
Cc1ccccc1CS(=O)(=O)NCCCN1CCCC1	-7.49%
CC1CCN(S(=O)(=O)NCC2CCOc3ccccc3C2)CC1 (stereo unspecified)	-1.25%
COCCN(C)C[C@@H]1CN(C(=O)c2cccc(C(F)(F)F)c2)C[C@@H]1CO	-17.5%

SMILES	cytotoxicity at 10 µM
COCCn1ccnc1C1CCCN(C(=O)CSCC2CC2)C1 (stereo unspecified)	-14.6%
N#Cc1c(SCCN2CCCCC2)sc2c(O)cc(O)nc12	-13.1%
CNC(=O)COc1ccc(CNc2cncc(-n3cccn3)n2)cc1	-0.906%
CN(Cc1ccsc1)C(=O)c1cccc(S(=O)(=O)NCC2CCCO2)c1 (stereo unspecified)	-13.8%
COc1c(C2CCCN2CC(=O)Nc2cc(C)nn2C)c(C)nn1C (stereo unspecified)	3.72%
COc1cccc2cc(CNC(=O)N3CCS(=O)(=O)CC3)oc12	-19.3%
O=C(COc1ccccc1)NCCNC(=O)c1scnc1Cl	-4.83%
Cc1ccccc1CCNC(=O)CN1CCCC(Cn2cncn2)C1 (stereo unspecified)	-5.04%
Cc1cc(CN(C)C(=O)c2ccc(F)c(C(F)(F)F)c2)no1	-10%
CC(C)C(C)NC(=O)c1cc(Br)c2c(c1)OCCO2 (stereo unspecified)	-9.89%
Cc1ccccc1OCCN1CCCC(c2cc(C(N)=O)[nH]n2)C1 (stereo unspecified)	-14.3%
Cc1nc(C2CCCN(C(=O)c3cc(Cl)c4c(c3)OCO4)C2)no1 (stereo unspecified)	-2.09%
Cc1cnn(CC2CCCCN2C(=O)c2csc(C)n2)c1 (stereo unspecified)	-1.16%
CCn1cnnc1CNC(=O)N1CCC(OCc2ccccc2)CC1	-5.26%
CCn1cnnc1CNC(=O)N1CCN(CCc2ccccc2)CC1	-8.14%
CCC1CN(CC(=O)Nc2cc(C)nn2C)CCO1 (stereo unspecified)	1.14%
CCOc1ccc(CC(CNC(=O)c2sccc2C)C(N)=O)cc1 (stereo unspecified)	-4.18%
COc1ccccc1CCNC(=O)N1CCCC(c2nncn2C)C1 (stereo unspecified)	-25.4%
CC(C(=O)N1CCC(Nc2cccnn2)CC1)n1ccnc1 (stereo unspecified)	-9.44%
Cc1csc(N2CCN(C(=O)CCc3ccccn3)CC2)n1	-4.27%
Cc1cc(C)n(CC2CCCN2C(=O)Cc2c(C)noc2C)n1 (stereo unspecified)	-4.05%
Cc1cc(N2CCC(NC(=O)C3CC3)CC2)nc(-c2ccncc2)n1	-3.71%
Cc1nc(Nc2cnccn2)cc(C2CCN(CCO)C2)n1 (stereo unspecified)	0.636%

SMILES	cytotoxicity at 10 µM
O=C(C1CCOCC1)N1C[C@H]2CCC[C@@]2(COc2cccnc2)C1	-1.18%
O=C(c1ccccn1)N1CCC2(CC1)COC(COCC1CC1)C2 (stereo unspecified)	5.14%
CCN1CCOCC12CCN(C(=O)Cc1cccs1)CC2	6.22%
COCc1nn(C(C)C)c2c1CCN(Cc1cccs1)C2	-9.55%
Cn1nc(C2CCN(C(=O)CN3CCCCC3)CC2)c2cccnc21	-30.1%
Cc1cc2c(=O)n3c(nc2s1)CCN(Cc1cnc(C)n1C)CC3	-7.73%
COCCn1cc2c(n1)C(CNCc1ccsc1)OCC2 (stereo unspecified)	3.89%
CN1CCN([C@@H]2CN(C(=O)Cc3ccsc3)[C@@H]3CCCO[C@H]23)CC1	2.87%
Cc1cccc(CN2CCc3nnc(Cn4cccc4)n3CC2)n1	1.7%
OCCOCc1n[nH]c2c1CN(Cc1ccco1)C2	6.71%
Cc1occc1C(=O)N1CCCC2(CCN(CCN3CCCC3)C2=O)C1 (stereo unspecified)	-9.18%
CCc1ncc(CN[C@@H]2CCCN(C(C)=O)[C@H]2c2ccc(C)s2)cn1	-26.2%
Cc1cccc(CN2C[C@@H]3CN(Cc4ccoc4)CCO[C@@H]3C2)n1	6.53%
CN(C)C[C@]12COC[C@H]1CN(C(=O)Cc1ccc3c(c1)OCO3)C2	-9.94%
c1ccc(CN2CCc3c(COCC4CC4)cncc3C2)nc1	2.41%
Cn1ccnc1CN1CCC2(CC1)Cc1ccccc1CNC2=O	-1.6%
O=C(C1CN(CC2CCOCC2)CC12CCOCC2)N1CCOCC1 (stereo unspecified)	7.49%
O=S(=O)(C1CC1)N1CCC2(CC1)CN(Cc1nccs1)CCO2	8.1%
CCCn1nccc1NC(=O)CN1CCc2cnc(CC)nc2C1	2.31%
